PRMT1 inh = PRMT1 (human) inhibition, primary screen; recombinant PRMT1, activity-based probe fluorescence polarization; inhibition, % at 2.79 µM; AID 652257; Q99873; 370,000 tested, 1.3% active;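 active = inhibition above about 21% made by adding two undisclosed values, limit read from the data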
RBBP9 inhibitor = inhibitors of human serine hydrolase RBBP9; recombinant RBBP9, FP-Rh probe fluorescence polarization; inhibition, % at 7.94 µM; 220,000 tested, 0.2% active; AID 1515;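 active = inhibition above the campaign mean of all tested compounds plus 3 SD, cut at about 14% in these data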;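 note: plate controls were DMSO wells with RBBP9 for no effect and wells lacking RBBP9 protein for full effect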
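Measured by: FP readout at 525/598 nm; material: recombinant human RBBP9; also added: Serine-hydrolase probe FP-Rh, 375 nM pre-mixing; medium: Tris buffer pH 8.0, NaCl, Pluronic; replication: one well per compound; doses: one concentration, 7.94 µM nominal, 0.794% DMSO; timing: preincubation 30 min plus labeling 45 min at 25 °C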
GSTO1 counter = counter-screen for RBBP9 inhibitors: inhibitors of human GSTO1; recombinant GSTO1, activity-based probe fluorescence polarization; P78417; inhibition, % at 5.96 µM; 300,000 tested, 1.1% active;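 active = inhibition above the campaign mean inhibition plus 3 SD, cut at about 35% in these data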;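 note: 0% = GSTO1-1 with DMSO and 100% = wells lacking GSTO1-1 enzyme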
PAD4 inh = inhibitors of human PAD4; recombinant PAD4, RCA probe fluorescence polarization; inhibition, % at 6.36 µM; 330,000 tested, 0.41% active;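 active = percent inhibition above a cutoff equal to the mean of all tested compounds plus 3 SD, cut at about 15% in these data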;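 note: 0% = PAD4 with RCA probe and DMSO and 100% = probe without PAD4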
Target sequence (Q9UM07 whole entry, looked up): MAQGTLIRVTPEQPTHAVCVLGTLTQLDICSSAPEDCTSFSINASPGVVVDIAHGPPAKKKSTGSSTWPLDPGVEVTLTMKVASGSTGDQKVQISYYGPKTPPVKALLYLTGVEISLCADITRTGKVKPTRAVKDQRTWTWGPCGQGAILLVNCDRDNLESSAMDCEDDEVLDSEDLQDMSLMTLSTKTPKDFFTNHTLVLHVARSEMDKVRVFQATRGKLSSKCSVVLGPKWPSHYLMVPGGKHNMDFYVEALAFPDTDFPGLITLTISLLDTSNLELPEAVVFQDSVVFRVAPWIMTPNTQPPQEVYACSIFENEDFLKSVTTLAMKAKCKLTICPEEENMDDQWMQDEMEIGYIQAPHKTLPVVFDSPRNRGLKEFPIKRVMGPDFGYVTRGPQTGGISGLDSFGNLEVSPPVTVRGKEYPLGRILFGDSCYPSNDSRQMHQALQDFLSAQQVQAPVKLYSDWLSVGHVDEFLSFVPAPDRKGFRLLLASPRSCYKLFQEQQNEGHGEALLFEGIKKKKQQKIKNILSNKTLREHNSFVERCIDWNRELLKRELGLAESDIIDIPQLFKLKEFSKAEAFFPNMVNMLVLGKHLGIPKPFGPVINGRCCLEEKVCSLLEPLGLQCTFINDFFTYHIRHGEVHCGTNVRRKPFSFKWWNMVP
SIAE primary = human SIAE inhibition, primary screen. Q9HAT2. SIAE FP-Rh probe binding, fluorescence polarization. inhibition, % at 9.66 µM. 370,000 tested, 0.69% active;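 active = inhibition above a cutoff: mean of compounds within the control limits plus 3 SD of those, cut at about 17% in these data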;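 note: 0% = plate median of compound wells and 100% = probe without SIAE protein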
Active calls of the source: *; x = no result shown. Compounds with a hit are over-represented: about 2.7% of the library has one in this group of screens.

SMILES | PRMT1 inh | RBBP9 inhibitor | GSTO1 counter | PAD4 inh | SIAE primary
N#Cc1c(SCC(=O)Nc2cccc(C(F)(F)F)c2)sc2c(O)cc(=O)[nH]c12 | 21* | x | -2 | -11 | -30
O=C(N/N=C/c1sc2ccccc2c1O)c1cccc2ccccc12 | 55* | -20 | 42* | -28 | -2
O=C(Nc1nc(-c2ccccn2)cs1)c1ccc(Cl)s1 | -8 | 2 | 44* | -1 | -7
CCC(Oc1ccccc1)C(=O)NCCOC (centres undefined) | 22* | 9 | 3 | 3 | -3
Clc1ccc(C2Nc3cccc4cccc(c34)N2)cc1 | 9 | x | 35* | 1 | 1
O=[N+]([O-])c1ccc(N2CCCC2)cc1NC1CC1 | -2 | -7 | -16 | -2 | 1
CCCCc1c(O)nc(SCC(=O)Nc2ccc(C)cc2)n(-c2ccc(OC)cc2)c1=O | 9 | x | 3 | -2 | 4
Cc1cc(NS(=O)(=O)c2ccc(NC(=O)/C=C/c3ccco3)cc2)nc(C)n1 | 24* | -7 | -5 | -1 | -3
O=C(O)/C=C/C(=O)Nc1c(F)cccc1F | 22* | -4 | 10 | 1 | -3
CCCOc1ccc(N2C(=O)CC(N(CCC)C(=O)CCC(=O)O)C2=O)cc1 (centres undefined) | 0 | -4 | -5 | 1 | -3
CC(C)c1ccc(O)c(N)c1 | 4 | -5 | 16 | -4 | 10
COc1ccc(Cc2nnc(SCC(=O)c3ccccc3)o2)cc1 | -1 | 3 | 19 | 3 | 3
CCOc1c(O)ccc(/C=C2\SC(=S)NC2=O)c1[N+](=O)[O-] | 17 | 13 | 56* | -17 | -1
COc1cc(C(NC=O)C(=O)Nc2c(C)cccc2C)ccc1O (centres undefined) | 2 | -6 | 0 | 1 | 1
COc1ccccc1C(C)NS(=O)(=O)c1cccs1 (centres undefined) | x | x | -3 | 97* | x
C[C@]12CC[C@@H]3c4cc(O)c(O)cc4CC[C@H]3[C@@H]1CC[C@@H]2O | 33* | 24* | 42* | -1 | -3
CC(C)N1CC2=C(OC(N)=C(C#N)C2c2cccnc2)/C(=C/c2cccnc2)C1 (centres undefined) | 2 | -3 | 6 | 16* | 0
C[C@@H]1CN([C@@H](C)CO)C(=O)c2cc(NC(=O)Nc3ccc4c(c3)OCO4)ccc2O[C@H]1CN(C)S(=O)(=O)c1ccc(F)cc1 | 3 | x | x | 1 | 15
Cn1nnnc1SCC1=C(C(=O)O)N2C(=O)C(NC(=O)Cn3nc(C(F)F)cc3C3CC3)C2SC1 (centres undefined) | 24* | -4 | 2 | -7 | 0
O=C(O)CC1S/C(=N/N=C/c2ccc(-c3ccc(Cl)c([N+](=O)[O-])c3)o2)NC1=O (centres undefined) | 6 | -1 | 37* | 5 | 1
OC(COC(c1ccccc1)c1ccccc1)CN1CCCCC1 (centres undefined) | -4 | -11 | 3 | 3 | 4
O=C(COC(=O)c1ccc([N+](=O)[O-])s1)NC(c1ccccc1)c1ccccc1 | 1 | 2 | 37* | -11 | -5
CC(=O)Nc1ccc(C(=S)NCCCO)cc1 | 22* | -6 | 3 | -2 | -4
Cn1cccc1C(=O)NC(=O)COC(=O)c1ccc(S(C)(=O)=O)cc1 | 0 | x | x | 0 | 2
Cc1ccc(C)c(NC(=O)CSc2nc(C)cc(=O)[nH]2)c1 | -5 | x | x | x | 9
SMILES | PRMT1 inh | RBBP9 inhibitor | GSTO1 counter | PAD4 inh | SIAE primary
O=C(Nc1ccc(F)c(Cl)c1)N1CCCC1 | 0 | 2 | 5 | -4 | -9
c1ccc(N2CCN(c3nc4ccccc4n4cnnc34)CC2)cc1 | 2 | -3 | 5 | -2 | -5
Cc1nc(NC(=O)CSc2nc(N)cc(N)n2)sc1C | -3 | x | 17 | 0 | -4
CC(C)C[C@H]1CN([C@@H](Cc2ccccc2)CN2CCC[C@H]2CN2C(=O)C(=O)NC[C@@H]2Cc2ccc(O)cc2)C(=O)C(=O)N1CC1CCCCC1 | 1 | x | x | x | 6
O=C(O)c1ccc(/C=N/n2cc(-c3ccccc3)[nH]c2=S)cc1 | 10 | -11 | 2 | 0 | 5
CC(OC(=O)/C=C/c1ccco1)C(=O)Nc1cccc([N+](=O)[O-])c1 (centres undefined) | -1 | -4 | -2 | 2 | 3
COc1ccc(C(=O)CSc2nnc(-c3cc(C)on3)o2)cc1 | 2 | 4 | 36* | -5 | -4
Cc1ccc(-c2[nH]c3cc(C(=O)NCCCn4ccnc4)ccc3c(=O)c2O)cc1 | -1 | x | 3 | 6 | 18*
CCc1cc(CNC(=O)CCc2nnc(Cc3cccc(C)c3)o2)on1 | 3 | -5 | 0 | 0 | 2
COc1ccc(NC(=O)NC(C)(C(F)(F)F)C(F)(F)F)cc1 | 1 | -8 | 7 | 4 | 4
CCCn1c(CNc2ccccc2O)nc2ccccc21 | 5 | 3 | 35* | 5 | 6
Cc1ccc(CC(=O)N2CCN(c3ccccn3)CC2)cc1 | 7 | -13 | 5 | -4 | 1
CN(Cc1ccc(Cl)cc1)C(=O)CCl | 0 | -6 | 86* | -2 | -5
C[C@H]1CN(S(=O)(=O)C(C)(C)C)[C@H](CCO)/C1=C\CCO | -3 | x | x | x | -1
Cn1c2ccccc2c2ncn(Cc3ccco3)c(=O)c21 | 6 | -4 | 0 | -6 | 5
O=C(Nc1cccc(Cl)c1N1CCCCC1)c1ccc(N2CCOCC2)c([N+](=O)[O-])c1 | -1 | -8 | 0 | -1 | 3
Cc1[nH]c2ccccc2c1/C=N/NC(=O)c1cccc(S(=O)(=O)Nc2cccc(C(F)(F)F)c2)c1 | -1 | 9 | -31 | 1 | 19*
Cc1cccc(C)c1NC(=O)c1nc(S(=O)(=O)Cc2ccccc2)ncc1Cl | 16 | x | -14 | -2 | 9
CCOC(=O)c1c(C2CC2)csc1NC(=O)COC(=O)CCS(=O)(=O)c1ccc(C)cc1 | 3 | -7 | 37* | 0 | 1
CCOC(=O)c1ccc(N2C(=O)CC(Sc3ncccn3)C2=O)cc1 (centres undefined) | 21* | x | -7 | -4 | 1
Cc1ccc(/C=C/C(=O)NCc2ccccn2)o1 | 21* | -3 | -1 | -2 | 7
C1=CC2c3ccccc3NC(c3ccncc3)C2C1 (centres undefined) | 23* | -3 | 47* | -9 | 10
Cc1cc2ccccn2c1C(=O)c1ccc([N+](=O)[O-])o1 | -1 | -7 | 86* | -1 | 7
CCOc1ccc(CCNC(=O)/C=C/c2ccco2)cc1OCC | 14 | x | x | x | 0
O=C1N=c2ccccc2=C1c1c(O)n(-c2cccc(F)c2)[nH]c1=O | 21* | -13 | 3 | -2 | 7
O=C(COC(=O)c1cc(Br)ccc1O)NNC(=O)c1ccc(Cl)cc1 | 7 | x | 15 | -2 | -8
O=[N+]([O-])c1cc([N+](=O)[O-])c2nonc2c1Nc1ccccc1O | 3 | x | x | x | 4

Source: PubChem BioAssay
